From article PMC3123137 (Journal of immunology (Baltimore, Md. : 1950), 2011)
Entries after “also recorded” stand apart in the source; their conditions may differ. Bridge positions count the residues as written; N and C are the ends. Ends that are not written are not given here.

How the values were obtained:
sheep erythrocytes = experiment: Hemolytic assay; assay type: cell-based
Procedure, shortened: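 Sheep erythrocytes washed in VBS–5 mM Mg2+/EGTA; cell amount set by water-lysis titration to give OD405 ~1. Serially diluted test compound or anti-factor H SCR19–20 mAb mixed with cells and human lepirudin plasma (1:10 in VBS–Mg2+/EGTA), 37°C, 1 h, shaking. Lysis read as supernatant OD405 after centrifugation. Run ≥3 times with different donors' plasma; means ± SD of a representative run.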

factor H [1] = target: T1, factor H (Homo sapiens, UniProt P08603); experiment: ELISA, binding of purified factor H to immobilized peptide; conditions: summary statement
Procedure, shortened: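 Streptavidin (10 μg/ml in PBS) was coated overnight at 4°C and blocked with 2% BSA in PBS. Biotinylated test peptide or biotinylated linear compstatin control was added at 10 μg/ml for 30 min at RT. Purified human factor H was serially diluted in PBS from 2.5 μg/ml and bound for 1 h. Detection used goat anti-human factor H pAb, then HRP anti-goat IgG. Means ± SD, representative of three experiments.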

[2] = test system: alternative pathway of complement; experiment: Inhibition of biomaterial-induced AP activation by immobilized peptide; assay type: biochemical, human
factor H [3] = target: T1, factor H; experiment: Factor H capture from lepirudin plasma by immobilized peptide; assay type: binding; conditions: no streptavidin-biotin conjugation
fH1–4 = fH1–4 (Homo sapiens, UniProt P08603); experiment: Monoclonal phage ELISA, N-terminal fragment; assay type: binding; conditions: phage clone; coated wells, 1 h room temperature, anti-M13 HRP/ABTS
Procedure, shortened: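 Wells were coated overnight at 4°C with recombinant factor H SCR1–4 (5 μg/ml in PBS), with BSA wells in parallel, then blocked with 5% milk in PBST for 1 h. Amplified single third-round plaques were bound for 1 h at RT and washed six times with PBST. Detection used HRP anti-M13 mAb with ABTS. An unrelated cyclic-peptide phage served as control, and C3b as negative control.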

[4] = test system: factor H cofactor activity; experiment: Factor H cofactor activity assay; assay type: biochemical, human; conditions: peptide expressed as fusion protein with phage PIII domain (Supplemental Fig. 2)
complement activation = conditions: cited from earlier work
immune cells = conditions: addition to blood, hemodialysis; ref [15]; cited from earlier work
cells = conditions: soluble inhibitor or heparin-coated surface; ref [8]–[11]; cited from earlier work
plasma proteins = conditions: ref [56], [57]; cited from earlier work
various cells = conditions: ref [11], [58], [59]; cited from earlier work

T1 sequence (P08603 19-1231): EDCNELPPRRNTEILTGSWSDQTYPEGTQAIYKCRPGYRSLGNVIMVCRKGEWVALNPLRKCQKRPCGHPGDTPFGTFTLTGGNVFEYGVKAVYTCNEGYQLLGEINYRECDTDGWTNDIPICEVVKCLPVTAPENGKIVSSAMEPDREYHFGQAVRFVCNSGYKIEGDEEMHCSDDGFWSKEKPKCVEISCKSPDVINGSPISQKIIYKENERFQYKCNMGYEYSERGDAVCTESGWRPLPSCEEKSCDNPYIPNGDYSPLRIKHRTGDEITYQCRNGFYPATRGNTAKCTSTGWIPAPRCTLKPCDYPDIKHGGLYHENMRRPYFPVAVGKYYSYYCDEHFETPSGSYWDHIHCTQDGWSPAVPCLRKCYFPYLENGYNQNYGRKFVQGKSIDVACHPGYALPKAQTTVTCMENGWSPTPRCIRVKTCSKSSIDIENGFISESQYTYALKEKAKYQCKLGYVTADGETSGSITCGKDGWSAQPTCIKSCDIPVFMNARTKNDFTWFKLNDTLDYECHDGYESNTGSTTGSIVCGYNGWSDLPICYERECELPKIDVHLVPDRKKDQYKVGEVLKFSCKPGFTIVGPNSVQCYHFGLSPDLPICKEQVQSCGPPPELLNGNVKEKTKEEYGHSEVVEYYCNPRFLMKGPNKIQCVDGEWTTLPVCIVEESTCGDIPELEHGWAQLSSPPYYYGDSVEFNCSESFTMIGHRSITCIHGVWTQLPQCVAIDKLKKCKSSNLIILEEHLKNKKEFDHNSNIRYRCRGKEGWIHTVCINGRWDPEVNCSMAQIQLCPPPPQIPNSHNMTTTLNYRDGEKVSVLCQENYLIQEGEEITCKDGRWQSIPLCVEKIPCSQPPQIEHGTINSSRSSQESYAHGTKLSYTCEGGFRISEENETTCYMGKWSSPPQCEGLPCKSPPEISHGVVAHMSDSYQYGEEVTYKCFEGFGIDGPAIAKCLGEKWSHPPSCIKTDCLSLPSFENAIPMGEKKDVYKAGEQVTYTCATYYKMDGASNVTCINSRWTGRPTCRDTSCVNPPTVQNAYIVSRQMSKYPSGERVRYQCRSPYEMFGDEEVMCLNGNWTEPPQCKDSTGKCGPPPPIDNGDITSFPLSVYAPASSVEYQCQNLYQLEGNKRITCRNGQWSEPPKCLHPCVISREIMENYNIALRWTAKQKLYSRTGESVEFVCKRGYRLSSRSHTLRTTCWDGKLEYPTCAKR
Chain of fH1–4 (P08603 19-264): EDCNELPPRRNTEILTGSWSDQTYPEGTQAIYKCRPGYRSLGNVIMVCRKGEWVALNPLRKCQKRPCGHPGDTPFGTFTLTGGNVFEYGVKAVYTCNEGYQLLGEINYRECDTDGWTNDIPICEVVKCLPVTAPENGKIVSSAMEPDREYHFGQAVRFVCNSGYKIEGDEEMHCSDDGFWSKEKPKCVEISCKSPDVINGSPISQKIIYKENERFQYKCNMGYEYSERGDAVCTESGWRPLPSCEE

ASSGMCFTKKTVLC (disulfide 6-14 (inferred)) [4A1]
Effect on hemolytic assay as phage PIII fusion protein (sheep erythrocytes; peptide expressed as fusion protein with phage PIII domain (Supplemental Fig. 2)): affected

ASSSRCTYDHWCSH (disulfide 6-12 (inferred)) [5C6]
Factor H-capturing activity (factor H [1]): high factor H-capturing activity while retaining its functional integrity; also recorded: able to capture factor H at high activity without interfering with its regulatory activity | Lysis of sheep erythrocytes (sheep erythrocytes; 5C6 up to 40 μM, lepirudin plasma 1:10 in VBS–Mg2+/EGTA, 37°C, 1 h, OD405): No lysis | Interference with factor H cell-surface binding / surface recognition (sheep erythrocytes; soluble 5C6 peptide, hemolytic assay (conclusion)): does not interfere with the cofactor activity or cell-surface binding properties of factor H; also recorded: did not interfere with the surface recognition properties of factor H | Inhibition of biomaterial-induced complement activation in undiluted plasma ([2]; immobilized on model biomaterial surface, undiluted lepirudin plasma): substantial inhibition of biomaterial-induced complement activation | Inhibition of complement, peptide coated directly onto polystyrene ([2]; peptide coated directly, no streptavidin-biotin conjugation): Neither factor H binding nor inhibition of complement was seen | Factor H binding, peptide coated directly onto polystyrene (factor H [3]): Neither factor H binding nor inhibition of complement was seen

ASSYDVGYSHDCRF [5-2C6]
Binding to fH1–4 (N-terminal regulatory region) (fH1–4): bound to the N-terminal regulatory region of factor H | Effect on cofactor assay as phage PIII fusion protein [4]: affected

compstatin
Filter-induced complement response (complement activation; addition to blood, hemodialysis, ref [15]): inhibited filter-induced complement response | Activation of immune cells and expression of pro-coagulative factors (immune cells): subsequent activation of immune cells and the expression of pro-coagulative factors | Biomaterial-induced activation and surface adhesion of cells (cells): inhibition of complement activation largely attenuates biomaterial-induced activation and surface adhesion of cells

heparin
Dependence of inhibition on factor H capturing (complement activation; heparin coating, ref [55]): independent of factor H capturing by heparin | Biomaterial-induced complement activation (complement activation; highly concentrated heparin coating, ref [14], [53]–[55]): inhibited biomaterial-induced complement activation | Complement activation at low concentrations in the fluid phase (complement activation; ref [14], [60]): may actually enhance complement activation at low concentrations in the fluid phase | Plasma protein binding specificity (plasma proteins): broad binding specificity for plasma proteins | Activation of cells (various cells): induces activation of various cells | Biomaterial-induced activation and surface adhesion of cells (cells): inhibition of complement activation largely attenuates biomaterial-induced activation and surface adhesion of cells

B1: decay accelerating factor (CD55): AP regulator immobilized on surfaces (protein, UniProt P08174 35-353, looked up)
Complement decay-accelerating …: DCGLPPDVPNAQPALEGRTSFPEDTVITYKCEESFVKIPGEKDSVICLKGSQWSDIEEFCNRSCEVPTRLNSASLKQPYITQNYFPVGTVVEYECRPGYRREPSLSPKLTCLQNLKWSTAVEFCKKKSCPNPGEIRNGQIDVPGGILFGATISFSCNTGYKLFGSTSSFCLISGSSVQWSDPLPECREIYCPAPPQIDNGIIQGERDHYGYRQSVTYACNKGFTMIGEHSIYCTVNNDEGEWSGPPPECRGKSLTSKVPPTVQKPTTVNVPTTEVSPTSQKTTTKTTTPNAQATRSTPVSRTTKHFHETTPNKGSGTTS
modifications: immobilized on surfaces
Biomaterial-induced complement after immobilization of AP regulators (complement activation; immobilized regulator, ref [39]–[41]): attenuated biomaterial-induced complement
